Experimental data: ChEMBL document CHEMBL1152312, “Neopyrrolomycins with broad spectrum antibacterial activity” (2009)
Values after ≈ are worked out from the molar mass of the structure shown. Active and inactive are the calls of the source. The calls are words filed in the database; no cut-off is given here.

What was measured:
Escherichia coli [1] = assay: Antibacterial activity against Escherichia coli 25922 by microdilution method; format: functional
Procedure, shortened: (§1)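 MIC determined by CLSI broth microdilution; organisms were ATCC strains and clinical isolates.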

Escherichia coli [2] = assay: Antibacterial activity against Escherichia coli 1411 by microdilution method; format: functional; procedure, shortened: as §1
Klebsiella pneumoniae [3] = assay: Antibacterial activity against Klebsiella pneumoniae 4352 by microdilution method; format: functional; procedure, shortened: as §1
Staphylococcus aureus [4] = assay: Antibacterial activity against methicillin-resistant Staphylococcus aureus 43300 by microdilution method; format: functional
Procedure, shortened: (§2)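 MIC values from CLSI broth microdilution. Strains came from the ATCC collection and from clinical isolates.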

Staphylococcus aureus [5] = assay: Antibacterial activity against methicillin-sensitive Staphylococcus aureus 6538 by microdilution method; format: functional; procedure, shortened: as §2
Staphylococcus aureus [6] = assay: Antibacterial activity against methicillin-sensitive Staphylococcus aureus 29213 by microdilution method; format: functional; procedure, shortened: as §2
Pseudomonas aeruginosa [7] = assay: Antibacterial activity against Pseudomonas aeruginosa 27853 by microdilution method; format: functional; procedure, shortened: as §1
Streptococcus pneumoniae [8] = assay: Antibacterial activity against Streptococcus pneumoniae 49619 by microdilution method; format: functional; procedure, shortened: as §1
Enterococcus faecium [9] = assay: Antibacterial activity against vancomycin-resistant Enterococcus faecium 700221 by microdilution method; format: functional; procedure, shortened: as §2
HepG2 = assay: Cytotoxicity against human HepG2 cells assessed as effect on cell viability at 43 ug/mL after 48 hrs by celltiter glow assay; format: functional, cell-based
Procedure, shortened: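 HepG2 grown in MEM with 10% heat-inactivated FBS, 0.10 mM nonessential amino acids, 1 mM pyruvate, 37 °C, 5% CO2. Seeded at 1.25 × 10^5 cells/mL 24 h before treatment. DMSO-dissolved compounds tested over 0.6–128 µg/mL (1% final DMSO) for 48 h. Luminescent CellTiter-Glo viability read-out relative to DMSO control; CC90 taken.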

NHDF = assay: Cytotoxicity against NHDF cells after 48 hrs by celltiter glow assay; format: functional; conditions: Homo sapiens
Procedure, shortened: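 Fibroblasts kept at 37 °C, 5% CO2 in FGM-2 medium, passage ≤16. Seeded at 1.25 × 10^5 cells/mL 24 h before dosing. Compounds dissolved in DMSO, tested 0.6–128 µg/mL at 1% final DMSO for 48 h. Viability by CellTiter-Glo luminescence, expressed as percent of DMSO control.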

Pseudomonas aeruginosa [10] = assay: Antibacterial activity against Pseudomonas aeruginosa 1473 by microdilution method; format: functional; procedure, shortened: as §2
Staphylococcus aureus [11] = assay: Antibacterial activity against methicillin-sensitive Staphylococcus aureus 100 ATCC 29213 by microdilution method; format: functional; procedure, shortened: as §2
Staphylococcus aureus [12] = assay: Antibacterial activity against methicillin-resistant Staphylococcus aureus 1137 by microdilution method; format: functional; procedure, shortened: as §2
Staphylococcus aureus [13] = assay: Antibacterial activity against methicillin-resistant Staphylococcus aureus 2170 by microdilution method; format: functional; procedure, shortened: as §2
Staphylococcus aureus [14] = assay: Antibacterial activity against vancomycin-intermediate Staphylococcus aureus 2012 by microdilution method; format: functional; procedure, shortened: as §2
Staphylococcus aureus [15] = assay: Antibacterial activity against vancomycin-intermediate Staphylococcus aureus 2018 by microdilution method; format: functional; procedure, shortened: as §2
Staphylococcus aureus [16] = assay: Antibacterial activity against Linezolid, methicillin-resistant Staphylococcus aureus 1725 by microdilution method; format: functional; procedure, shortened: as §2
Staphylococcus aureus [17] = assay: Antibacterial activity against Linezolid, methicillin-resistant Staphylococcus aureus 1651 by microdilution method; format: functional; procedure, shortened: as §2
Staphylococcus aureus [18] = assay: Antibacterial activity against community-acquired Staphylococcus aureus 2144 by microdilution method; format: functional; procedure, shortened: as §2
[19] = test system: Staphylococcus epidermidis; assay: Antibacterial activity against methicillin-sensitive Staphylococcus epidermidis 1597 by microdilution method; format: functional; procedure, shortened: as §2
[20] = test system: Staphylococcus epidermidis; assay: Antibacterial activity against methicillin-resistant Staphylococcus epidermidis 1452 by microdilution method; format: functional; procedure, shortened: as §2
[21] = test system: Staphylococcus epidermidis; assay: Antibacterial activity against Staphylococcus epidermidis 495 by microdilution method; format: functional; procedure, shortened: as §2
Enterococcus faecalis = assay: Antibacterial activity against vancomycin-resistant Enterococcus faecalis 846 by microdilution method; format: functional; procedure, shortened: as §2
Enterococcus faecium [22] = assay: Antibacterial activity against vancomycin-sensitive Enterococcus faecium 843 by microdilution method; format: functional; procedure, shortened: as §2
Enterococcus faecium [23] = assay: Antibacterial activity against vancomycin-resistant Enterococcus faecium 1254 by microdilution method; format: functional; procedure, shortened: as §2
Streptococcus pneumoniae [24] = assay: Antibacterial activity against penicillin-susceptible Streptococcus pneumoniae 866 by microdilution method; format: functional; procedure, shortened: as §2
Streptococcus pneumoniae [25] = assay: Antibacterial activity against penicillin-resistant Streptococcus pneumoniae 940 by microdilution method; format: functional; procedure, shortened: as §2
Streptococcus pneumoniae [26] = assay: Antibacterial activity against penicillin-resistant Streptococcus pneumoniae 748 by microdilution method; format: functional; procedure, shortened: as §2
Streptococcus pneumoniae [27] = assay: Antibacterial activity against quinolone-resistant Streptococcus pneumoniae 376 by microdilution method; format: functional; procedure, shortened: as §2
Streptococcus pneumoniae [28] = assay: Antibacterial activity against quinolone-resistant Streptococcus pneumoniae 379 by microdilution method; format: functional; procedure, shortened: as §2
Streptococcus pneumoniae [29] = assay: Antibacterial activity against multidrug-resistant Streptococcus pneumoniae 933 by microdilution method; format: functional; procedure, shortened: as §2
Streptococcus pneumoniae [30] = assay: Antibacterial activity against Streptococcus pneumoniae 1195 ATCC 49619 by microdilution method; format: functional; procedure, shortened: as §2
Streptococcus pyogenes = assay: Antibacterial activity against Streptococcus pyogenes 723 by microdilution method; format: functional; procedure, shortened: as §2
Streptococcus agalactiae = assay: Antibacterial activity against Streptococcus agalactiae 2033 by microdilution method; format: functional; procedure, shortened: as §2
Moraxella catarrhalis = assay: Antibacterial activity against Moraxella catarrhalis 557 by microdilution method; format: functional; procedure, shortened: as §2
Haemophilus influenzae [31] = assay: Antibacterial activity against ampicillin-resistant Haemophilus influenzae 1742 by microdilution method; format: functional; procedure, shortened: as §2
Haemophilus influenzae [32] = assay: Antibacterial activity against Haemophilus influenzae 1224 ATCC 49247 by microdilution method; format: functional; procedure, shortened: as §2
[33] = test system: Haemophilus parainfluenzae; assay: Antibacterial activity against Haemophilus parainfluenzae 2319 ATCC 7901 by microdilution method; format: functional; procedure, shortened: as §2
Escherichia coli [34] = assay: Antibacterial activity against Escherichia coli 102 ATCC 25922 by microdilution method; format: functional; procedure, shortened: as §2
Escherichia coli [35] = assay: Antibacterial activity against extended spectrum beta-lactamase-producing Escherichia coli 2269 by microdilution method; format: functional; procedure, shortened: as §2
Klebsiella pneumoniae [36] = assay: Antibacterial activity against Klebsiella pneumoniae 2239 by microdilution method; format: functional; procedure, shortened: as §2
Klebsiella pneumoniae [37] = assay: Antibacterial activity against ampicillin beta-lactamase, multidrug-resistant Klebsiella pneumoniae 2262 by microdilution method; format: functional; procedure, shortened: as §2
Serratia marcescens = assay: Antibacterial activity against Serratia marcescens 1635 by microdilution method; format: functional; procedure, shortened: as §2

Oc1cc(Cl)cc(Cl)c1-n1cc(Cl)c(Cl)c1Cl [NEOPYRROLOMYCIN C]
MIC90 (Escherichia coli [1]): 16 µg/mL (≈ 48.3 µM)
MIC90 (Escherichia coli [2]): 16 µg/mL (≈ 48.3 µM)
MIC90 (Klebsiella pneumoniae [3]): 16 µg/mL (≈ 48.3 µM)
MIC90 (Staphylococcus aureus [4]): 1 µg/mL (≈ 3.02 µM)
MBC (Staphylococcus aureus [5]): 8 µg/mL (≈ 24.1 µM)
MIC90 (Staphylococcus aureus [5]): 2 µg/mL (≈ 6.03 µM)
MIC90 (Staphylococcus aureus [6]): 2 µg/mL (≈ 6.03 µM)
MIC90 (Pseudomonas aeruginosa [7]): 32 µg/mL (≈ 96.6 µM)
MIC90 (Streptococcus pneumoniae [8]): 8 µg/mL (≈ 24.1 µM)
MIC90 (Enterococcus faecium [9]): 2 µg/mL (≈ 6.03 µM)
Activity (HepG2): Active
CC90 (NHDF): 43 µg/mL (≈ 130 µM)

Oc1cc(Cl)c(Cl)cc1-n1cc(Cl)c(Cl)c1Cl [NEOPYRROLOMYCIN D]
MIC90 (Escherichia coli [1]): 16 µg/mL (≈ 48.3 µM)
MIC90 (Escherichia coli [2]): 16 µg/mL (≈ 48.3 µM)
MIC90 (Klebsiella pneumoniae [3]): 16 µg/mL (≈ 48.3 µM)
MIC90 (Staphylococcus aureus [4]): 2 µg/mL (≈ 6.03 µM)
MBC (Staphylococcus aureus [5]): 8 µg/mL (≈ 24.1 µM)
MIC90 (Staphylococcus aureus [5]): 2 µg/mL (≈ 6.03 µM)
MIC90 (Staphylococcus aureus [6]): 2 µg/mL (≈ 6.03 µM)
MIC90 (Pseudomonas aeruginosa [7]): 32 µg/mL (≈ 96.6 µM)
MIC90 (Streptococcus pneumoniae [8]): 8 µg/mL (≈ 24.1 µM)
MIC90 (Enterococcus faecium [9]): 4 µg/mL (≈ 12.1 µM)
Activity (HepG2): Active
CC90 (NHDF): 43 µg/mL (≈ 130 µM)

CN[C@H](CC(C)C)C(=O)N[C@H]1C(=O)N[C@@H](CC(N)=O)C(=O)N[C@H]2C(=O)N[C@H]3C(=O)N[C@H](C(=O)N[C@H](C(=O)O)c4cc(O)cc(O)c4-c4cc3ccc4O)[C@H](O)c3ccc(c(Cl)c3)Oc3cc2cc(c3O[C@@H]2O[C@H](CO)[C@@H](O)[C@H](O)[C@H]2O[C@H]2C[C@](C)(N)[C@H](O)[C@H](C)O2)Oc2ccc(cc2Cl)[C@H]1O [VANCOMYCIN]
MIC90 (Pseudomonas aeruginosa [10]): > 64 µg/mL
MIC90 (Staphylococcus aureus [11]): 2 µg/mL (≈ 1.38 µM)
MIC90 (Staphylococcus aureus [12]): 1 µg/mL (≈ 0.69 µM)
MIC90 (Staphylococcus aureus [13]): 1 µg/mL (≈ 0.69 µM)
MIC90 (Staphylococcus aureus [14]): 16 µg/mL (≈ 11 µM)
MIC90 (Staphylococcus aureus [15]): 8 µg/mL (≈ 5.52 µM)
MIC90 (Staphylococcus aureus [16]): 2 µg/mL (≈ 1.38 µM)
MIC90 (Staphylococcus aureus [17]): 1 µg/mL (≈ 0.69 µM)
MIC90 (Staphylococcus aureus [18]): 0.12 µg/mL (≈ 0.0828 µM)
MIC90 [19]: 2 µg/mL (≈ 1.38 µM)
MIC90 [20]: 4 µg/mL (≈ 2.76 µM)
MIC90 [21]: 2 µg/mL (≈ 1.38 µM)
MIC90 (Enterococcus faecalis): > 64 µg/mL
MIC90 (Enterococcus faecium [22]): 2 µg/mL (≈ 1.38 µM)
MIC90 (Enterococcus faecium [23]): > 64 µg/mL
MIC90 (Streptococcus pneumoniae [24]): 0.5 µg/mL (≈ 0.345 µM)
MIC90 (Streptococcus pneumoniae [25]): 0.25 µg/mL (≈ 0.173 µM)
MIC90 (Streptococcus pneumoniae [26]): 0.5 µg/mL (≈ 0.345 µM)
MIC90 (Streptococcus pneumoniae [27]): 0.2 µg/mL (≈ 0.138 µM)
MIC90 (Streptococcus pneumoniae [28]): 0.5 µg/mL (≈ 0.345 µM)
MIC90 (Streptococcus pneumoniae [29]): 1 µg/mL (≈ 0.69 µM)
MIC90 (Streptococcus pneumoniae [30]): 0.25 µg/mL (≈ 0.173 µM)
MIC90 (Streptococcus pyogenes): 0.5 µg/mL (≈ 0.345 µM)
MIC90 (Streptococcus agalactiae): 0.5 µg/mL (≈ 0.345 µM)
MIC90 (Moraxella catarrhalis): > 64 µg/mL
MIC90 (Haemophilus influenzae [31]): > 64 µg/mL
MIC90 (Haemophilus influenzae [32]): > 64 µg/mL
MIC90 [33]: 64 µg/mL (≈ 44.2 µM)
MIC90 (Escherichia coli [34]): > 64 µg/mL
MIC90 (Escherichia coli [35]): > 64 µg/mL
MIC90 (Klebsiella pneumoniae [36]): > 64 µg/mL
MIC90 (Klebsiella pneumoniae [37]): > 64 µg/mL
MIC90 (Serratia marcescens): > 64 µg/mL
